≈ marks a conversion by molar mass, not a printed value.
Assays:
[1] = test system: Mus musculus; assay: Antidiabetic activity in C57Bl/6J mouse assessed as change in blood glucose level at 50 mg/kg, po after 4 hrs relative to vehicle-treated control; assay type: functional
In short: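 C57Bl/6J mice, 2 months old, n = 6 per group, fasted 2 h, received 50 mg/kg orally or vehicle. Blood was sampled at 2, 4, 6 and 8 h after dosing. The recorded value is % blood glucose change versus vehicle at 4 h.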

[2] = biological target: hERG (KCNH2) (Homo sapiens, UniProt Q12809); assay: Inhibition of human ERG channel at 10 uM by patch clamp method
[3] = biological target: T1, Hexokinase-4 (Homo sapiens) (UniProt P35557); assay: Activation of glucokinase (unknown origin) using glucose as substrate assessed as stimulation concentration required to achieve 150% activity relative to control
T1 sequence (whole entry): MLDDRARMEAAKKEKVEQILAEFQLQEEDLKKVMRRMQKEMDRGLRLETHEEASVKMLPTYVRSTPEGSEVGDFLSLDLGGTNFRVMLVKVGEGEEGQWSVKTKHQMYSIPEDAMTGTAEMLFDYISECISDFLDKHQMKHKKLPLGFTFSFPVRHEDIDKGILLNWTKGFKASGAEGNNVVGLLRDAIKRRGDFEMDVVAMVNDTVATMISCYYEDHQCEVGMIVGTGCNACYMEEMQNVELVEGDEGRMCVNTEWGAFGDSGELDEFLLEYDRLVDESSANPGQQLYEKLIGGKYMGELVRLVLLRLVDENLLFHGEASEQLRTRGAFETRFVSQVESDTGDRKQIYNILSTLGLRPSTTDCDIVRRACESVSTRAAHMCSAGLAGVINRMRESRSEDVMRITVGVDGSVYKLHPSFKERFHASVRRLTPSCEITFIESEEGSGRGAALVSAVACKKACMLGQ
In short: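 Read-out is the compound concentration giving GK activity 150% of control (SC1.5). Values are means of at least three independent assays. Assay CV averaged 15%.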

[4] = Metabolic stability in human hepatocytes after 3 hrs by LC-MS/MS analysis; assay type: ADME, cell-based, Hepatocyte; conditions: read-out: Stability
[5] = test system: Mus musculus; assay: Antidiabetic activity in po dosed diet induced obese C57Bl/6J mouse assessed as reduction in blood glucose level after 2 to 4 hrs; assay type: functional
In short: (§1)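 Diet-induced obese C57Bl/6J mice were used: 6 months old, on high-fat diet for 4 months, n = 9 per dose. Oral doses were 7.5, 15 and 30 mg/kg. Basal blood glucose lowering was read at 2 and 4 h post-dose.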

[6] = test system: Mus musculus; assay: Antidiabetic activity in diet induced obese C57Bl/6J mouse assessed as reduction in blood glucose level at 15 mg/kg, po after 2 to 4 hrs; assay type: functional; parameters: scale not given: the % may be the effect or the level left; in short: as §1
[7] = test system: Mus musculus; assay: Antidiabetic activity in po dosed diet induced obese C57Bl/6J mouse assessed as lowering blood glucose level; assay type: functional, organism-based
In short: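 Diet-induced obese C57Bl/6J mice were used: 6 months old, 4 months on high-fat diet, n = 9 per dose. Oral doses were 7.5, 15 and 30 mg/kg, with glucose followed at 2 and 4 h post-dose. The dose giving 25% glucose lowering (ED25) was reported.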

[8] = test system: Mus musculus; assay: Antidiabetic activity in diet induced obese C57Bl/6J mouse assessed as reduction in blood glucose level at 30 mg/kg, po after 2 to 4 hrs; assay type: functional; parameters: scale not given: the % may be the effect or the level left; in short: as §1
[9] = Oral bioavailability in dog at 30 mg/kg; assay type: ADME, organism-based, Canis lupus familiaris; conditions: in vivo
[10] = Tmax in dog at 30 mg/kg, po; assay type: ADME, organism-based, Canis lupus familiaris; parameters: dose 30 mg/kg, route oral; conditions: in vivo
[11] = Cmax in dog at 30 mg/kg, po; assay type: ADME, organism-based, Canis lupus familiaris; parameters: dose 30 mg/kg, route oral; conditions: in vivo
[12] = AUC (0 to infinity) in dog at 30 mg/kg, po; assay type: ADME, organism-based, Canis lupus familiaris; parameters: time infinity, dose 30 mg/kg, route oral; conditions: plasma
[13] = AUC (0 to infinity) in dog at 10 mg/kg, iv; assay type: ADME, organism-based, Canis lupus familiaris; parameters: time infinity, dose 10 mg/kg, route intravenous; conditions: plasma
[14] = Clearance in dog at 10 mg/kg, iv; assay type: ADME, organism-based, Canis lupus familiaris; parameters: dose 10 mg/kg, route intravenous; conditions: in vivo
[15] = Volume of distribution at steady state in dog at 10 mg/kg, iv; assay type: ADME, organism-based, Canis lupus familiaris; parameters: dose 10 mg/kg, route intravenous; conditions: in vivo, read-out: Vdss
[16] = Oral bioavailability in C57Bl/6J mouse at 30 mg/kg; assay type: ADME, organism-based; conditions: in vivo
[17] = Tmax in C57Bl/6J mouse at 30 mg/kg, po; assay type: ADME, organism-based; parameters: dose 30 mg/kg, route oral; conditions: in vivo
[18] = Cmax in C57Bl/6J mouse at 30 mg/kg, po; assay type: ADME, organism-based; parameters: dose 30 mg/kg, route oral; conditions: in vivo
[19] = AUC (0 to infinity) in C57Bl/6J mouse at 30 mg/kg, po; assay type: ADME, organism-based; parameters: time infinity, dose 30 mg/kg, route oral; conditions: plasma
[20] = AUC (0 to infinity) in C57Bl/6J mouse at 10 mg/kg, iv; assay type: ADME, organism-based; parameters: time infinity, dose 10 mg/kg, route intravenous; conditions: plasma
[21] = Volume of distribution at steady state in C57Bl/6J mouse at 10 mg/kg, iv; assay type: ADME, organism-based; parameters: dose 10 mg/kg, route intravenous; conditions: in vivo, read-out: Vdss
[22] = Clearance in C57Bl/6J mouse at 10 mg/kg, iv; assay type: ADME, organism-based; parameters: dose 10 mg/kg, route intravenous; conditions: in vivo
[23] = test system: Liver microsomes; assay: Covalent binding to human liver microsomes after 30 mins in presence of NADPH per mg of protein; assay type: ADME, Microsome; conditions: 0.5 h
In short: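 Covalent binding to human liver microsomes was measured with NADPH over 30 min. It is expressed per mg protein.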

[24] = Inhibition of cytochrome P450 (unknown origin); assay type: ADME, Homo sapiens
In short: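 IC50 was measured against 7 CYP isoforms.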

[25] = biological target: Voltage-gated inwardly rectifying potassium channel KCNH2 (Homo sapiens, UniProt Q12809); assay: Inhibition of human ERG channel
In short: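 hERG potassium channel current was measured by patch clamp at varied concentrations. IC50 was taken from the concentration-dependent inhibition.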

[26] = Fraction unbound in human plasma; assay type: ADME, cell-free
[27] = Apparent permeability of the compound across human Caco2 cells; assay type: ADME, cell-based; conditions: Caco-2
[28] = Dissociation constant, pKa of the compound; assay type: physicochemical
[29] = Solubility of the compound at pH 7.4; assay type: physicochemical; conditions: buffer
[30] = Lipophilicity, log D of the compound at pH 7.4; assay type: physicochemical; conditions: buffer
[31] = biological target: T1, Hexokinase-4 (Homo sapiens); assay: Activation of human recombinant glucokinase using glucose as substrate
In short: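 Recombinant human GK was run across a range of glucose concentrations with varied activator levels. Vmax and the glucose SC0.5 (concentration reaching half Vmax) were derived.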

Sequence of hERG (KCNH2) (Q12809 whole entry): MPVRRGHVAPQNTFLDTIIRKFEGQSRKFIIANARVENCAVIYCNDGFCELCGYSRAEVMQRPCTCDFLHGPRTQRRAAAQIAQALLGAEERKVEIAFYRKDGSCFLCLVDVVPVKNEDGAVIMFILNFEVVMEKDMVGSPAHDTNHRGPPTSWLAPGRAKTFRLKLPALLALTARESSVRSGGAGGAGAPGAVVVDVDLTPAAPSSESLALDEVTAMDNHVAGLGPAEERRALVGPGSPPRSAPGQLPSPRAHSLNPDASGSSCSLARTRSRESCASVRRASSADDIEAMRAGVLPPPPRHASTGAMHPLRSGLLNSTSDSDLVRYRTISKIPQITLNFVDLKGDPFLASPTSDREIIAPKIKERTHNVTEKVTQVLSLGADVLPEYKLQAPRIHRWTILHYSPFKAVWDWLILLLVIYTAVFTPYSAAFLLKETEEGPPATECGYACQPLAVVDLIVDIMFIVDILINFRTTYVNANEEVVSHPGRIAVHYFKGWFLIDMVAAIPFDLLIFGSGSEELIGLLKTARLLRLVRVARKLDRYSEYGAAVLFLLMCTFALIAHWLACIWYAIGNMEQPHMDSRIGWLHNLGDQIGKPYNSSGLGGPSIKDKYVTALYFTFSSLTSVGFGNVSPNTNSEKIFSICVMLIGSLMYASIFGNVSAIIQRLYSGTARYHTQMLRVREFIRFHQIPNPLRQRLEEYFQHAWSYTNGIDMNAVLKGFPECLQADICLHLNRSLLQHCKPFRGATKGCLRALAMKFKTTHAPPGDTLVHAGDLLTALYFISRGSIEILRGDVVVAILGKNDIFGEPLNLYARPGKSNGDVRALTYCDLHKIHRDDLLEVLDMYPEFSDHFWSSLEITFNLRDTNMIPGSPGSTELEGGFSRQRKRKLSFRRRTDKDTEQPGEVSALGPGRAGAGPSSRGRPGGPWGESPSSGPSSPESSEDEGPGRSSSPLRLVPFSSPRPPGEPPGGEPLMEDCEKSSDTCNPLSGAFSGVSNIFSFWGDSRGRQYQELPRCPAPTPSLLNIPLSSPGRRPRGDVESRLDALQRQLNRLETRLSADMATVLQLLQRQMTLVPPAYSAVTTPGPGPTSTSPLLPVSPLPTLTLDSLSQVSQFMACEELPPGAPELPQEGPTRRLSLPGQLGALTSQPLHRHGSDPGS
Sequence of Voltage-gated inwardly rectifying potassium channel KCNH2 (Q12809 whole entry): as above

Structure (SMILES): CS(=O)(=O)c1ccc([C@@H](CC2CCCC2)C(=O)Nc2cnc(C#CCO)cn2)cc1Cl
- Activity [1]: -46%
- inhibition at 10 µM [2]: 46%
- Activity [3]: 0.022 µM

Structure (SMILES): CS(=O)(=O)c1ccc([C@@H](CC2CCCC2)C(=O)Nc2cnc(C(=O)NO)cn2)cc1Cl
- Activity [1]: -14%
- inhibition at 10 µM [2]: 37%
- Activity [3]: 0.41 µM

Structure (SMILES): CS(=O)(=O)c1ccc([C@@H](CC2CCCC2)C(=O)Nc2cnccn2)cc1Cl
- Activity [1]: -53%
- Activity [3]: 0.11 µM

Structure (SMILES): CS(=O)(=O)c1ccc([C@@H](CC2CCCC2)C(=O)Nc2cnc([C@@H](O)CO)cn2)cc1Cl
- Activity [1]: -35%
- inhibition at 10 µM [2]: 21%
- Activity [3]: 1.1 µM

Structure (SMILES): COCC#Cc1cnc(NC(=O)[C@H](CC2CCCC2)c2ccc(S(C)(=O)=O)c(Cl)c2)cn1
- Activity [1]: -49%
- inhibition at 10 µM [2]: 53%
- Activity [3]: 0.14 µM

Structure (SMILES): CS(=O)(=O)c1ccc(C(CC2CCOCC2)C(=O)Nc2cnccn2)cc1Cl (stereo not given)
- Activity [1]: -5.6%
- inhibition at 10 µM [2]: 8.1%
- Activity [3]: 1.4 µM

Structure (SMILES): CC(C)(O)[C@@H](O)c1cnc(NC(=O)[C@H](CC2CCCC2)c2ccc(S(C)(=O)=O)c(Cl)c2)cn1
- Activity [1]: -44%
- Activity [3]: 0.31 µM

Structure (SMILES): CS(=O)(=O)c1ccc([C@@H](CC2CCCC2)C(=O)Nc2cnc([C@H](O)CO)cn2)cc1Cl
- remaining at 3 h [4]: 95%
- ED25 [5]: 10 mg/kg
- Activity [6]: 32%
- Activity [7]: Dose-dependent effect
- Activity [8]: 45%
- bioavailability [9]: 84%
- Tmax [10]: 7.3 h
- Cmax [11]: 3790 ng/mL
- AUC(0-inf) [12]: 54500 ng·h/mL
- AUC(0-inf) [13]: 21600 ng·h/mL
- clearance [14]: 8 mL/min/kg
- Vd [15]: 1.69 L/kg
- bioavailability [16]: 50.3%
- Tmax [17]: 4 h
- Cmax [18]: 1310 ng/mL
- AUC(0-inf) [19]: 12100 ng·h/mL
- AUC(0-inf) [20]: 8010 ng·h/mL
- Vd [21]: 1.44 L/kg
- clearance [22]: 20.8 mL/min/kg
- Activity [23]: 33 pmol
- IC50 [24]: > 30 µM
- IC50 [25]: 70 µM
- fraction unbound [26]: 0.1
- Papp [27]: 3.36 ×10⁻⁶ cm/s
- pKa [28]: 11.4
- solubility [29]: 170 µg/mL (≈ 363 µM)
- logD [30]: 2.7
- Activity [31]: Dose-dependent effect
- Activity [1]: -44%
- inhibition at 10 µM [2]: 22%
- Activity [3]: 0.26 µM

Structure (SMILES): CS(=O)(=O)c1ccc([C@@H](CC2CCCC2)C(=O)Nc2cnc(OC[C@H](O)CO)cn2)cc1Cl
- Activity [1]: -38%
- Activity [3]: 0.19 µM

Structure (SMILES): CS(=O)(=O)Cc1cnc(NC(=O)[C@H](CC2CCCC2)c2ccc(S(C)(=O)=O)c(Cl)c2)cn1
- Activity [1]: -39%
- Activity [3]: 0.26 µM

Structure (SMILES): CS(=O)(=O)c1ccc([C@@H](CC2CCCC2)C(=O)Nc2cnc(C#CC3(O)CCOCC3)cn2)cc1Cl
- Activity [1]: -45%
- Activity [3]: 0.075 µM

Structure (SMILES): C/C(=N/O)c1cnc(NC(=O)[C@H](CC2CCCC2)c2ccc(S(C)(=O)=O)c(Cl)c2)cn1
- Activity [1]: -43%
- inhibition at 10 µM [2]: 73%
- Activity [3]: 0.059 µM

Structure (SMILES): CC(C)(O)C#Cc1cnc(NC(=O)[C@H](CC2CCCC2)c2ccc(S(C)(=O)=O)c(Cl)c2)cn1
- Activity [1]: -48%
- Activity [3]: 0.056 µM

Structure (SMILES): CS(=O)(=O)c1ccc(C(CC2CCOC2)C(=O)Nc2cnccn2)cc1Cl (stereo not given)
- Activity [3]: 3.6 µM

Structure (SMILES): CSc1cnc(NC(=O)[C@H](CC2CCCC2)c2ccc(S(C)(=O)=O)c(Cl)c2)cn1
- Activity [1]: -26%
- Activity [3]: 0.054 µM

Structure (SMILES): COc1cc(C(CC2CCCC2)C(=O)Nc2cnccn2)ccc1S(C)(=O)=O (stereo not given)
- inhibition at 10 µM [2]: 36%
- Activity [3]: 1.9 µM

Structure (SMILES): CS(=O)(=O)c1ccc([C@@H](CC2CCCC2)C(=O)Nc2cnc(CCC3(O)CCOCC3)cn2)cc1Cl
- Activity [1]: -43%
- inhibition at 10 µM [2]: 40%
- Activity [3]: 0.13 µM

Structure (SMILES): CS(=O)(=O)c1ccc([C@@H](CC2CCCC2)C(=O)Nc2cnc(/C(N)=N\O)cn2)cc1Cl
- Activity [1]: -53%
- inhibition at 10 µM [2]: 50%
- Activity [3]: 0.037 µM

Structure (SMILES): CN(C)CC#Cc1cnc(NC(=O)[C@H](CC2CCCC2)c2ccc(S(C)(=O)=O)c(Cl)c2)cn1
- Activity [1]: -46%
- inhibition at 10 µM [2]: 86%
- Activity [3]: 0.11 µM

Structure (SMILES): C[S+]([O-])c1cnc(NC(=O)[C@H](CC2CCCC2)c2ccc(S(C)(=O)=O)c(Cl)c2)cn1 (stereo not given in full)
- Activity [1]: -26%
- inhibition at 10 µM [2]: 27%
- Activity [3]: 0.4 µM

Structure (SMILES): CS(=O)(=O)c1ccc([C@@H](CC2CCCC2)C(=O)Nc2cnc(OC[C@@H](O)CO)cn2)cc1Cl
- Activity [1]: -29%
- Activity [3]: 0.3 µM

From ChEMBL document CHEMBL2331552, “Identification of RO4597014, a Glucokinase Activator Studied in the Clinic for the Treatment of Type 2 Diabetes” (ACS Med Chem Lett, 2013)
